For data set [1], the target named is T1, Prostaglandin G/H synthase 2 (Homo sapiens) (UniProt P35354).
T1 sequence (whole entry): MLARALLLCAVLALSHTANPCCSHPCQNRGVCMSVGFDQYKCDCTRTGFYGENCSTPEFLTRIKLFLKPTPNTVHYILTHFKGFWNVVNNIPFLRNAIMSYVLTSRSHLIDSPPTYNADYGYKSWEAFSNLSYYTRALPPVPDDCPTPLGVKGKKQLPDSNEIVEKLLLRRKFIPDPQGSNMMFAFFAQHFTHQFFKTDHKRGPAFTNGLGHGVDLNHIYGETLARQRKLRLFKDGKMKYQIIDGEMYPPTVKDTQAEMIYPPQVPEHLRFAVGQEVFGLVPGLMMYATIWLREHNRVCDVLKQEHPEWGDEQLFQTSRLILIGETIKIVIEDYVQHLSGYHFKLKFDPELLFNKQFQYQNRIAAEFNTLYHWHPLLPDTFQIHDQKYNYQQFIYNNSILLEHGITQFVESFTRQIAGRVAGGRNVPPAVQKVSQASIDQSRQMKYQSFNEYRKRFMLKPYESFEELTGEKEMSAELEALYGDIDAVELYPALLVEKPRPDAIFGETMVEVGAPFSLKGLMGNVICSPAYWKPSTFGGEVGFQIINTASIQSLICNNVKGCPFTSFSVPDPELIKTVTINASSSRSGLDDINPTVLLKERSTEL
Put plainly: Inhibition of COX2-mediated PGE2 formation in IL1beta/TNFalpha-stimulated human HeLa cells using arachidonic acid as substrate assessed as residual activity at 10 uM measured after 30 mins by ELISA. It is filed as cell-based. In short, it runs like this:
(§1)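 HeLa cells (3 × 10^4/well) grown 24 h, then induced with 1 ng/ml IL1β and 5 ng/ml TNFα for 24 h; washed three times with PBS containing fatty-acid-free BSA 1 mg/ml. Medium with cytokines plus compound or DMSO for 30 min, stopped on ice; supernatant PGE2 by ELISA, percent of DMSO control. Three experiments, mean ± S.E.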
For orientation: ELISA stands for enzyme-linked immunosorbent assay.

Data set [2] can be described thus: Cytotoxicity against human U937 cells at 30 uM after 48 hrs by LDH assay. It is filed as cell-based. Conditions: u-937, 48 h. In short, it runs like this: (§2)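 U937 cells (DSMZ; RPMI, 10% FCS, 37 °C, 5% CO2) seeded at 1.5 × 10^4 cells/well, exposed to test agent or DMSO vehicle for 48 h. Supernatant collected after centrifugation; LDH release quantified by kit, expressed relative to detergent-lysed maximum (100%). Three experiments, mean ± S.E.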

The target of data set [3] is T2, Polyunsaturated fatty acid lipoxygenase ALOX12 (Homo sapiens) (UniProt P18054).
T2 sequence (whole entry): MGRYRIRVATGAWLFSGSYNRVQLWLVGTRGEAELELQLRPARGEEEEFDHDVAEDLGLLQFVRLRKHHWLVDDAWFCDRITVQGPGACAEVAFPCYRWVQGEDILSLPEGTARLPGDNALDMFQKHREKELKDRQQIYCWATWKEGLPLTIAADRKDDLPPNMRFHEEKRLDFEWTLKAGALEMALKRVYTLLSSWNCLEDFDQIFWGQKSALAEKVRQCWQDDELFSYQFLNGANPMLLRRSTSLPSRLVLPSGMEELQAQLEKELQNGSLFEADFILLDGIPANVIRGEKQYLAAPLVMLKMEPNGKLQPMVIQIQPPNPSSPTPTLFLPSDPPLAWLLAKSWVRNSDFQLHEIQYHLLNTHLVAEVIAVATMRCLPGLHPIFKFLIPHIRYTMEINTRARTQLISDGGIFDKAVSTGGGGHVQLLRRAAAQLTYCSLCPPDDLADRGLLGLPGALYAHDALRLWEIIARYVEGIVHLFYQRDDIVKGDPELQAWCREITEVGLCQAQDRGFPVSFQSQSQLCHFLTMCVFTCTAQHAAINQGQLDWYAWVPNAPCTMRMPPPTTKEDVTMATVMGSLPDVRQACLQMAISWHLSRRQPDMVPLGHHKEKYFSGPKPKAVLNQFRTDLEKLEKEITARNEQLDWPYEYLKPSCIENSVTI
Put plainly: Inhibition of 12-LO-mediated 12-HPETE formation in human platelets using arachidonic acid as substrate assessed as residual activity at 50 uM preincubated for 15 mins before substrate addition measured after 10 mins. An outline of the steps: (§3)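 Freshly isolated human platelets (10^8 in 1 ml PBS pH 7.4 with 1 mg/ml glucose and 1 mM CaCl2) preincubated with compound or DMSO 15 min at 37 °C, then 10 µM AA added; 10 min at 37 °C, stopped with ice-cold methanol. HPLC: 12-H(P)ETE for 12-LO, 12-HHT for COX-1; percent of DMSO control, n ≥ 3, mean ± S.E.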

In data set [4] the target is T3, Polyunsaturated fatty acid lipoxygenase ALOX15 (Homo sapiens) (UniProt P16050).
T3 sequence (whole entry): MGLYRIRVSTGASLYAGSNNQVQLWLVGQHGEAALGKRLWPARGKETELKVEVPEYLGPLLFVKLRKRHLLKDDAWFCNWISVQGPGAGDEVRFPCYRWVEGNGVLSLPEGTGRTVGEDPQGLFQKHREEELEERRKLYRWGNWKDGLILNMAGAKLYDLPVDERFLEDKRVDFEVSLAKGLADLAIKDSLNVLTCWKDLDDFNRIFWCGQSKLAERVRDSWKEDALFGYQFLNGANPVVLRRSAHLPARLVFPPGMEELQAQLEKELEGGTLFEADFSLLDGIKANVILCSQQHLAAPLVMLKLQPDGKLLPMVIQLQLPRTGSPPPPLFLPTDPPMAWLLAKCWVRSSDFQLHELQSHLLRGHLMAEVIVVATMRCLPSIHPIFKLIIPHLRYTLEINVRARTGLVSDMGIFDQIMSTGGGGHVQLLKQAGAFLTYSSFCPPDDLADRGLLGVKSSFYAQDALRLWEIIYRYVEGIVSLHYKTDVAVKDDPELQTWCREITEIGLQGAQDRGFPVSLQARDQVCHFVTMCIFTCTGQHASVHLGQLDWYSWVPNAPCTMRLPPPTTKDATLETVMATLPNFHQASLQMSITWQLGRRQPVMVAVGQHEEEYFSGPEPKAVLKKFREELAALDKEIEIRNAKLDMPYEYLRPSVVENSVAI
Put plainly: Inhibition of 15-LO1-mediated 15-HPETE formation in human eosinophil using arachidonic acid as substrate assessed as residual activity at 50 uM preincubated for 15 mins before substrate addition measured after 10 mins. An outline of the steps:
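Freshly isolated human PMNL (5 × 10^6/ml PBS-glucose, 1 mM CaCl2), with 15-LO1 from contaminating eosinophils, preincubated with compound 15 min at 37 °C; stimulated with 2.5 µM A23187 plus 20 µM AA for 10 min at 37 °C, methanol stop. 15-H(P)ETE peak quantified by HPLC as percent of DMSO control; n ≥ 3, mean ± S.E.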

Data set [5] deals with Prostaglandin G/H synthase 1 (Homo sapiens) (UniProt P23219). Put plainly: Inhibition of COX1 in human platelets using arachidonic acid as substrate assessed as residual activity at 10 uM preincubated for 15 mins before substrate addition measured after 10 mins. An outline of the steps:
as §3

Data set [6] can be described thus: Cytotoxicity against human U937 cells at 100 uM after 48 hrs by LDH assay. It is filed as cell-based. The settings on record: u-937, 48 h. An outline of the steps:
as §2

For data set [7], the target named is Prostaglandin G/H synthase 1 (Homo sapiens) (UniProt P23219). Put plainly: Inhibition of COX1 in human platelets using arachidonic acid as substrate assessed as residual activity at 50 uM preincubated for 15 mins before substrate addition measured after 10 mins. An outline of the steps: as §3
Data set [8] concerns the target T1, Prostaglandin G/H synthase 2 (Homo sapiens). As to the kind of experiment: Inhibition of COX2-mediated PGE2 formation in IL1beta/TNFalpha-stimulated human HeLa cells using arachidonic acid as substrate assessed as residual activity at 50 uM measured after 30 mins by ELISA. The format is cell-based. An outline of the steps: as §1

Prostaglandin G/H synthase 1 (Homo sapiens), sequence (P23219 whole entry): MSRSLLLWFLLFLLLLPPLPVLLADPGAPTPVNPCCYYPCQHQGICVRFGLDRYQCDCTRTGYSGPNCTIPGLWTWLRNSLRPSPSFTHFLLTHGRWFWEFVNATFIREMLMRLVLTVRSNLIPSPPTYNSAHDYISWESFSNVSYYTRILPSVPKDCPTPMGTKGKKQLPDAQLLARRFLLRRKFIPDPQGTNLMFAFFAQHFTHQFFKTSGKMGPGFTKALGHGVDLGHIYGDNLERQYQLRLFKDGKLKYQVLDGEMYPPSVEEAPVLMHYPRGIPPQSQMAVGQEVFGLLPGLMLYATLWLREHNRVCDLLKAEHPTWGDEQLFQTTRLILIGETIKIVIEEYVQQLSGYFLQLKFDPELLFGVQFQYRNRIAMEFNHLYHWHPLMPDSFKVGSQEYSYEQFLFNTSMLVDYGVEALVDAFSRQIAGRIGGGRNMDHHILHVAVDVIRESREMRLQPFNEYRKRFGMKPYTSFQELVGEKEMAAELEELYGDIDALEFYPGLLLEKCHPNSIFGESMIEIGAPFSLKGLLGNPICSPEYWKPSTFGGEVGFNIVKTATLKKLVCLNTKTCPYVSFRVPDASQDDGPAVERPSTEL

In the case of `Oc1ccccc1Nc1nc(-c2ccc(Cl)cc2)cs1`, the Activity in data set [1] is 9.1%; in data set [2] it was 0.9%; in data set [3] it was > 70%; in data set [4], > 70%; in data set [5] it was 67.4%.

For `Oc1ccc(Nc2nc(-c3ccc(Cl)c(Cl)c3)cs2)cc1`, the Activity is 15.1% in data set [1], 32.6% in data set [3], > 70% in data set [4] and 69.4% in data set [5].

In turn, `CCCCCC(O)c1cccc(OCc2ccc3ccccc3n2)c1` (stereo unspecified) [REV-5901] displayed an Activity in data set [6] of 28.3%.

Turning to `Cc1ccc(-c2csc(Nc3ccc(O)cc3)n2)cc1`, the Activity is 14% in data set [2]; > 70% in data set [3]; 44.6% in data set [4]; 18.5% in data set [7]; 3.4% in data set [8].

As to `Oc1ccc(Nc2nc(-c3ccc(Cl)cc3)cs2)cc1`, the Activity in data set [2] is 17.5%; in data set [3], > 70%; in data set [4], > 70%; in data set [7] it was 28.6%; in data set [8] it was 4.1%.

`CC(c1cc2ccccc2s1)N(O)C(N)=O` (stereo unspecified) [ZILEUTON] yielded an Activity in data set [6] of 1.5%.
